Bioassay records as filed in PubChem BioAssay.
NPY-Y1 PAM-ag = NPY-Y1 receptor potentiators or agonists, primary screen, cell-based; NPY-Y1 expressing cells, potentiator/agonist activation; activation, % at 3.6 µM; hit rate 0.37% among 220,000; in the data active means activation above about 33%, passing the limit was not always enough;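 further: cells stimulated with NPY at EC10 then isoproterenol at EC100; 0% = low agonist plus stimulus and 100% = saturating agonist plus stimulus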
Target sequence (P25929 whole entry, looked up): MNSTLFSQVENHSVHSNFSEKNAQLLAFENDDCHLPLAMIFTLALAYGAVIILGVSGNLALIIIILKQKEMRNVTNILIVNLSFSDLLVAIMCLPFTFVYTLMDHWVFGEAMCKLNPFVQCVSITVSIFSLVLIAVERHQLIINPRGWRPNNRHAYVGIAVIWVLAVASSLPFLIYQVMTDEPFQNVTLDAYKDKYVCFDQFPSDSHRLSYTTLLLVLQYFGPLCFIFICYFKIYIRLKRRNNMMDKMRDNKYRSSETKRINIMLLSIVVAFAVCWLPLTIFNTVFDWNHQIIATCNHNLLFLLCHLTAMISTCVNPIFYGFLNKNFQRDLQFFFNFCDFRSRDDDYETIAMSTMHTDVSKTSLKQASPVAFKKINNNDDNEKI
NPY-Y2 antag = NPY-Y2 receptor antagonists, primary screen, cell-based; NPY-Y2 expressing cells, antagonist mode; inhibition, % at 2.7 µM; Neuropeptide Y receptor type 2 (Homo sapiens), P49146; hit rate 0.99% among 140,000; AID 793, 2007; in the data active means inhibition above about 17%;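 further: 0% = vehicle with agonist challenge and 100% = reference antagonist with challenge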
NPY Y1 blocker = NPY-Y1 receptor antagonists, primary screen, cell-based; hit rate 1% among 200,000; HEK293-CNG Y1 cells, membrane potential fluorescence; NPY at EC95, then isoproterenol; Neuropeptide Y receptor type 1 (Homo sapiens), P25929; inhibition, % at 3.6 µM;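 active means inhibition above the campaign mean inhibition of all tested compounds plus 3 SD, cut at about 20% in these data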;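 further: 0% = DMSO wells given NPY plus isoproterenol and 100% = isoproterenol alone without NPY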
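Material: HEK293 cells with Y1 receptor plus CNG channel; times: compound incubation 1 h at room temperature, readout 45 min post-stimulation; signal: fluorescence, membrane potential probe; read-out basis: fluorescence ratio normalized to % inhibition between controls; benchmarks: full-block control isoproterenol-only wells, zero-block control NPY plus isoproterenol wells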
NPY-Y2 PAM-ag = NPY-Y2 potentiators or agonists, primary screen, cell-based; cells expressing NPY-Y2, potentiator/agonist read-out; AID 1359, 2008; Neuropeptide Y receptor type 2 (Homo sapiens), P49146; hit rate 0.45% among 220,000; activation, % at 3.6 µM; in the data active means activation above about 27%;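 further: cells stimulated with NPY near EC25 plus isoproterenol at EC100; 0% = vehicle plus submaximal agonist and 100% = vehicle plus saturating agonist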
S1P4 ag = S1P4 receptor agonists, primary screen, cell-based. hit rate 0.35% among 220,000. activation, % at 4.98 µM. AID 1509, 2009. Sphingosine 1-phosphate receptor 4 (Homo sapiens), O95977. S1P4-expressing cell line, agonist reporter assay; in the data active means activation above about 11%;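 further: 0% = DMSO vehicle and 100% = reference agonist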
S1P4 antag = S1P4 receptor antagonists, primary screen, cell-based. hit rate 0.26% among 220,000. S1P4-expressing cells, antagonist mode, reporter read-out. inhibition, % at 4.98 µM. Sphingosine 1-phosphate receptor 4 (Homo sapiens), O95977; in the data active means inhibition above about 29%;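 further: 0% = wells stimulated with agonist and 100% = vehicle wells without agonist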
NPY1 antag ctr = NPY-Y1 receptor antagonists, selectivity check, counter-screen for NPY-Y2 antagonist project, cell-based; cell-based NPY-Y1 antagonism counterscreen; shares compounds with NPY-Y2 antag; inhibition, % at 3.6 µM; hit rate 19% among 710; in the data active means inhibition above about 20%;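 further: cells challenged with NPY then isoproterenol with cAMP sensed through a CNG channel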
NPY2 antag conf = NPY-Y2 receptor antagonists, retest of hits, confirmation, HEK293-CNG cells, membrane potential fluorescence, triplicate. HEK293 NPY-Y2 CNG channel. AID 1257, 2008. hit rate 32% among 710. inhibition, % at 2.8 µM. shares compounds with NPY-Y2 antag;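 active means mean inhibition of triplicate wells above the hit cutoff set in the primary screen, cut at about 17% in these data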;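 further: 0% = DMSO with NPY challenge and 100% = BIIE0246 high control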
Active calls of the source: *. Hits are enriched below; roughly 2.4% of the tested compounds scored in any of these assays.

For CCC(C)(C)NC(=O)C(c1cccn1C)N(C(=O)Cn1nnc2ccccc21)c1ccccc1OC (centres undefined) the results were NPY-Y1 PAM-ag -12, NPY-Y2 antag 5, NPY Y1 blocker 2, NPY-Y2 PAM-ag 4, S1P4 ag 0 and S1P4 antag 1.
CN1C(=O)NC2(O)C(=O)c3ccccc3C12O (centres undefined) was read as NPY-Y1 PAM-ag -18, NPY-Y2 antag 19*, NPY Y1 blocker 5, NPY-Y2 PAM-ag -7, S1P4 ag -1, S1P4 antag -4, NPY1 antag ctr -1 and NPY2 antag conf 3.
Cc1ccc(S(=O)(=O)C(c2ccccc2)c2c(C)noc2C)cc1 (centres undefined) was read as NPY-Y1 PAM-ag -7, NPY-Y2 antag 17*, NPY Y1 blocker 2, NPY-Y2 PAM-ag -12, S1P4 ag 0, S1P4 antag -9, NPY1 antag ctr 3 and NPY2 antag conf 57*.
For C=CCOc1ccc2ccccc2c1/C=N/O the results were NPY-Y1 PAM-ag -29, NPY-Y2 antag 20*, NPY Y1 blocker 17, NPY-Y2 PAM-ag -7, S1P4 ag 1, S1P4 antag -21, NPY1 antag ctr 7 and NPY2 antag conf 7.
Screening Cc1cc(N2CCN(c3ccccc3)CC2)n2c(n1)nc1ccccc12 returned NPY-Y1 PAM-ag -40, NPY-Y2 antag 22*, NPY Y1 blocker 12, NPY-Y2 PAM-ag -28, S1P4 ag 1, S1P4 antag -8, NPY1 antag ctr 3 and NPY2 antag conf 5.
Cc1ccc(C(=O)CSc2nnc(COc3cc(C)cc(C)c3)o2)cc1 was read as NPY-Y1 PAM-ag -5, NPY-Y2 antag 21*, NPY Y1 blocker 7, NPY-Y2 PAM-ag 1, S1P4 ag 0, S1P4 antag -19, NPY1 antag ctr 13 and NPY2 antag conf 20*.
`Cc1ccc(C)c(NS(=O)(=O)c2cc(C(=O)Nc3ccccc3-c3ccccc3)ccc2Cl)c1` gave NPY-Y1 PAM-ag 3, NPY-Y2 antag 69*, NPY Y1 blocker 1, NPY-Y2 PAM-ag -33, S1P4 ag 2, S1P4 antag -11, NPY1 antag ctr 2 and NPY2 antag conf 103*.
Screening COc1ccc(CC(=O)N2CCN(c3ccc(C4=NNC(=O)CC4C)cc3)CC2)cc1 (centres undefined) returned NPY-Y1 PAM-ag -79, NPY-Y2 antag 83*, NPY Y1 blocker 79*, NPY-Y2 PAM-ag -23, S1P4 ag 0 and S1P4 antag -17.
Screening COc1ccc(CN(C)CC(=O)Nc2cccc(S(N)(=O)=O)c2)c(OC)c1OC returned NPY-Y1 PAM-ag 6, NPY Y1 blocker -3, NPY-Y2 PAM-ag 6, S1P4 ag 0 and S1P4 antag -8.
`N=c1c(C(=O)NCc2ccco2)cc2c(=O)n3ccccc3nc2n1Cc1ccccc1` gave NPY-Y1 PAM-ag 5, NPY-Y2 antag 24*, NPY Y1 blocker 8, NPY-Y2 PAM-ag 2, S1P4 ag 6, S1P4 antag -12, NPY1 antag ctr 13 and NPY2 antag conf 12.
`OC(COc1ccc2c(c1)OCO2)CN1CCN(c2ccc(F)cc2)CC1` (centres undefined) gave NPY-Y1 PAM-ag -9, NPY Y1 blocker 2, NPY-Y2 PAM-ag -15, S1P4 ag 1 and S1P4 antag -7.
Cc1ccc(C(=O)/C=C\C(=O)c2ccc(C)cc2)cc1 was read as NPY-Y1 PAM-ag -27, NPY-Y2 antag 20*, NPY Y1 blocker 12, NPY-Y2 PAM-ag -2, S1P4 ag 0, S1P4 antag 13, NPY1 antag ctr 45* and NPY2 antag conf 111*.
`CCOC(=O)C1(P(=O)(c2ccc(Cl)cc2)c2ccc(Cl)cc2)CCC1` gave NPY-Y1 PAM-ag -18, NPY-Y2 antag 27*, NPY Y1 blocker 28*, NPY-Y2 PAM-ag -45, S1P4 ag 0 and S1P4 antag 1.
Screening C/C(=C\C(=O)c1ccc(Br)cc1)NCc1ccc(C)cc1 returned NPY-Y1 PAM-ag 3, NPY-Y2 antag 21*, NPY Y1 blocker 11, NPY-Y2 PAM-ag -4, S1P4 ag 1, S1P4 antag 0, NPY1 antag ctr 8 and NPY2 antag conf 10.
CCOC(=O)c1c(C)n(-c2ccc(OC)cc2)c2ccc(O)c(CN(C)C)c12 was read as NPY-Y1 PAM-ag -45, NPY-Y2 PAM-ag -47, S1P4 ag 2 and S1P4 antag -4.
Screening O=C(Cn1c(N2CCN(c3ccccc3)CC2)nc2ccccc21)c1ccccc1 returned NPY-Y1 PAM-ag 4, NPY-Y2 antag 18*, NPY Y1 blocker -4, NPY-Y2 PAM-ag 2, S1P4 ag 0, S1P4 antag -11, NPY1 antag ctr -4 and NPY2 antag conf -5.
`COc1ccc(-c2nc(C#N)c(NC(C)c3ccccc3)o2)cc1OC` (centres undefined) gave NPY-Y1 PAM-ag 4, NPY-Y2 antag 21*, NPY Y1 blocker 14, NPY-Y2 PAM-ag -17, S1P4 ag -1, S1P4 antag 4, NPY1 antag ctr 17 and NPY2 antag conf 34*.
`Fc1cccc(Cc2noc(CN3CCSCC3)n2)c1` gave NPY-Y1 PAM-ag -16, NPY Y1 blocker 1, NPY-Y2 PAM-ag -14, S1P4 ag 0 and S1P4 antag -5.
Screening CCNc1cc(Cl)nc(SC)n1 returned NPY-Y1 PAM-ag 7, NPY-Y2 antag 25*, NPY Y1 blocker 7, NPY-Y2 PAM-ag 4, S1P4 ag 2, S1P4 antag -10, NPY1 antag ctr -1 and NPY2 antag conf 1.
`CCC(C)COC(=O)C(C#N)c1nc2ccccc2nc1N1CCCCC1` (centres undefined) gave NPY-Y1 PAM-ag -2, NPY-Y2 antag 0, NPY Y1 blocker 8, NPY-Y2 PAM-ag -1, S1P4 ag -1 and S1P4 antag 7.
`Cc1ccc(/C=C(\NC(=O)c2ccccc2)C(=O)N2CCCC2C(=O)O)cc1` (centres undefined) gave NPY-Y1 PAM-ag 2, NPY Y1 blocker -3, NPY-Y2 PAM-ag 2, S1P4 ag 1 and S1P4 antag -10.
